According to ChEMBL document CHEMBL4680190, “Imidazo[2,1-b] [1,3,4]thiadiazoles with antiproliferative activity against primary and gemcitabine-resistant pancreatic cancer cells” (Eur J Med Chem, 2020):
Calls of active or inactive are those of the source. The calls are words filed in the database; no cut-off is given here.

What was measured:
[1] = molecular target: Focal adhesion kinase 1 (Homo sapiens) (UniProt Q05397); assay: Inhibition of PTK2 in human SUIT-2 cells assessed as inhibition of PTK2 phosphorylation at Y397 residue at 5XIC50 incubated for 24 hrs by western blot analysis; type: cell-based
[2] = molecular target: Focal adhesion kinase 1 (Homo sapiens) (UniProt Q05397); assay: Inhibition of PTK2 in human CAPAN-1 cells assessed as inhibition of PTK2 phosphorylation at Y397 residue at 5XIC50 incubated for 24 hrs by western blot analysis; type: cell-based
[3] = molecular target: Focal adhesion kinase 1 (Homo sapiens) (UniProt Q05397); assay: Inhibition of PTK2 in human Panc-1 cells assessed as inhibition of PTK2 phosphorylation at Y397 residue at 5XIC50 incubated for 24 hrs by western blot analysis; type: cell-based
[4] = tested on: PANC-1; assay: Antiproliferative activity against human Panc-1 cells assessed as reduction in cell growth incubated for 72 hrs by SRB assay; type: functional, cell-based; details: PANC-1, 72 h
Method in brief: (§1)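 Cells were seeded in triplicate at 3×10³/well (Panc-1, Panc-1R, PDAC-3) or 5×10³/well (Capan-1) and preincubated 24 h at 37 °C. Fixation was cold TCA, staining 0.4% SRB, solubilisation Tris pH 8.8, read at 490/540 nm. Growth was taken versus vehicle, day-0 corrected, and IC50 fitted nonlinearly; three independent experiments, mean ± SEM.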

[5] = tested on: CAPAN-1; assay: Antiproliferative activity against human Capan-1 cells assessed as reduction in cell growth incubated for 72 hrs by SRB assay; type: functional, cell-based; details: CAPAN-1, 72 h; method in brief: as §1
[6] = Antiproliferative activity against human SUIT-2 cells assessed as reduction in cell growth incubated for 72 hrs by SRB assay; type: functional, cell-based; details: SUIT-2, 72 h
Method in brief: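 SUIT-2 cells seeded at 3 × 10³/well in triplicate and left 24 h at 37 °C. Cells were fixed with cold TCA, stained with 0.4% SRB in 1% acetic acid and dissolved in Tris pH 8.8. A490/A540 was read vs vehicle, corrected for day-0 OD. IC50 came from nonlinear curve fit; mean of three experiments.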

[7] = Antiproliferative activity against gemicitabine-resistant human Panc-1R cells incubated for 72 hrs by SRB assay; type: functional, cell-based; details: PANC-1, 72 h; method in brief: as §1
[8] = Antiproliferative activity against human PDAC-3 cells assessed as inhibition of cell growth incubated for 72 hrs by SRB assay; type: functional, cell-based; details: PDAC-3, 72 h; method in brief: as §1

Chain of Focal adhesion kinase 1 (Homo sapiens) (Q05397 2-1052 limits assumed): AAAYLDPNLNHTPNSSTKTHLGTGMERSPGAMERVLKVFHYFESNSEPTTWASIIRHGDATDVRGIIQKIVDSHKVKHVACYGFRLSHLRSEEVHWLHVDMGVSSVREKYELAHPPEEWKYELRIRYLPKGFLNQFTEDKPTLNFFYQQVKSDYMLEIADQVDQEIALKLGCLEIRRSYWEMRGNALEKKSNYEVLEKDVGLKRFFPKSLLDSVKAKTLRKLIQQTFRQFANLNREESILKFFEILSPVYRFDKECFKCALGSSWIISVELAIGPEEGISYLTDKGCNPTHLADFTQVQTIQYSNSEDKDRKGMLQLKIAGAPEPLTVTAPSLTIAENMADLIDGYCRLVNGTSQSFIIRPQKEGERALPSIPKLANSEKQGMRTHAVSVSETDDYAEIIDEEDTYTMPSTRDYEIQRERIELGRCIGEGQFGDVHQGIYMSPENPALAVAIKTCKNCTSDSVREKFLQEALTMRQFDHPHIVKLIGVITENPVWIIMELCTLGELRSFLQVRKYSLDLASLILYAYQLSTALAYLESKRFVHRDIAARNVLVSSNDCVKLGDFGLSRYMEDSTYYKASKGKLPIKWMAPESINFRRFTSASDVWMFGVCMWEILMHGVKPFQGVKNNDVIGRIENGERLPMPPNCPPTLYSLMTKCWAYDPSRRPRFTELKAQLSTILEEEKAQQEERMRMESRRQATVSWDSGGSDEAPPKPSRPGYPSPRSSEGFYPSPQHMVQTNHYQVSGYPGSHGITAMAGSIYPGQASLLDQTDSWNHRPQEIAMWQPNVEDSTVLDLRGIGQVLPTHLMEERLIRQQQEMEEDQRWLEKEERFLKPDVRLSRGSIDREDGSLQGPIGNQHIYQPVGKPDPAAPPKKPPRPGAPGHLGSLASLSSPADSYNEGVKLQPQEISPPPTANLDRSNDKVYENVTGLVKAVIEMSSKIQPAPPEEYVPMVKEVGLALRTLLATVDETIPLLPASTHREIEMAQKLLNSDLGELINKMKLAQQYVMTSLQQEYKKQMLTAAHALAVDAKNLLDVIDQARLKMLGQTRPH

SMILES	inhibition [1]	inhibition [2]	inhibition [3]	IC50 [4] [µM]	IC50 [5] [µM]	IC50 [6] [µM]	IC50 [7] [µM]	IC50 [8] [µM]
Cn1cc(-c2nn3cc(-c4ccsc4)nc3s2)c2ccccc21	Active	Active	Active					
COc1ccc(OC)c(-c2nc3sc(-c4c[nH]c5ccc(Br)cc45)nn3c2C=O)c1				10.6	8.24	8.7		
O=c1[nH]cc(F)c(=O)[nH]1 [FLUOROURACIL]				4.3	0.47	0.91	4.5	0.56
O=Cc1c(-c2ccc(F)cc2)nc2sc(-c3c[nH]c4ccccc34)nn12				10.5	8.83	7.93		
O=Cc1c(-c2ccccc2)nc2sc(-c3c[nH]c4ccccc34)nn12				12.4	10.5	9.56		
COc1ccc(OC)c(-c2nc3sc(-c4cn(C)c5ccccc45)nn3c2C=O)c1				> 16	5.73	12.5		
COc1ccc(OC)c(-c2nc3sc(-c4c[nH]c5ccccc45)nn3c2C=O)c1				> 16	> 16	13		
Nc1ccn([C@@H]2O[C@H](CO)[C@@H](O)C2(F)F)c(=O)n1 [GEMCITABINE]				0.15	0.02	0.01	> 10	0.03
c1ccc2c(-c3nn4cc(-c5ccsc5)nc4s3)c[nH]c2c1	Active	Active	Active					
COc1cccc(-c2nc3sc(-c4c[nH]c5ccccc45)nn3c2C=O)c1				> 16	> 16	11.5		
